Results on 10 molecules are retold here after publication PMC10043961 (Biomedicine & Pharmacotherapy, 2023).

SMILES strings stand for the structures. pIC50: −log10 of the molar value. Several values for one entry are separate records, joined by “and”; a condition that tells them apart may be missing. Equal entries are not always repeated. Entries after “also recorded” stand apart in the source; their conditions may differ. Where two headings read alike, the source gives them in different places.

The subject of data set [1] is SARS-CoV-2 (USA-WA1/2020). Put plainly: microbe, parasite or virus in culture. It is filed as cell-based. Conditions: for EC50: Severe acute respiratory syndrome coronavirus 2, Huh7.5, read-out: EC50(µM) (R^2); for pIC50: Severe acute respiratory syndrome coronavirus 2, Huh7.5, read-out: IC50, inhibitory viral replication concentration at 50%.
Data set [2] deals with Vero E6 cells. Conditions: for Drug-induced toxicity, LDH release (in words): Vero E6, 24 h; for Effect on cellular ATP levels (in words): Vero E6, Cell Titer Glo.
Data set [3] has as its system SARS-CoV-2 (USA-WA1/2020). It is filed as cell-based.
The nature of data set [4]: in vitro. The following applies: human.
For data set [5], the target named is T1, SARS-CoV-2 Mpro (Severe acute respiratory syndrome coronavirus 2, UniProt P0DTD1). Nature of the data set: biochemical. Conditions: for pIC50: IC50 against Mpro activity.
Data set [6] addresses T1, SARS-CoV-2 Mpro. It is filed as binding.
Data set [7] relates to SARS-CoV-2. Type of data set: cell-based.
For data set [8] the following is noted: data from DrugBank ref 49; cited from earlier work.
Data set [9] is described as follows: Mouse pharmacokinetics: plasma and epithelial lining fluid. It is filed as in vivo, mice. The procedure, abridged:
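Female 6-week-old CD1 mice were dosed PO once daily for 7 days. […] Plasma and BAL were assayed by LC-MS/MS against spiked standard curves. ELF levels came from urea normalization (VELF = VBAL × UreaBAL/Ureaplasma). Free drug was calculated as total × fraction unbound from rapid equilibrium dialysis.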

Data set [10] deals with pyrimidine synthesis (DHODH) in Vero E6 cells. Put plainly: Metabolomic analysis of Vero E6 cells, de novo pyrimidine synthesis. It is filed as cell-based. Conditions: 24 h; for Pyrimidine synthesis, UMP levels (in words): Vero E6, 10 µM. The procedure, abridged:
(§1)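 Vero E6 cells at 80% confluence were treated for 24 h with test compound (1, 5 or 10 µM) in regular culture medium, with DMSO as vehicle. Cells were washed with ice-cold PBS and scraped into ice-cold 80% methanol for LC-MS metabolomics. Metabolites were matched to an in-house database (10 ppm mass, 0.5 min retention time tolerance), and peak integration was manually curated.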

Data set [11] has as its system SARS-CoV-2. Put plainly: microbe, parasite or virus in culture. It is filed as cell-based. The following applies: Severe acute respiratory syndrome coronavirus 2, Vero.
Data set [12] deals with SARS-CoV-2 double-stranded RNA. Type of data set: cell-based.
For data set [13], the system named is Vero E6 cells. Conditions: Vero E6, 1–10 µM, 24 h.
In data set [14] the test system is SARS-CoV-2 double-stranded RNA. Type of data set: cell-based. The source holds these as a separate data set.
For data set [15] the following is noted: cited from earlier work.
Data set [16] deals with SARS-CoV-2 viral clearance. The following applies: patients hospitalized with COVID-19 ref 62; cited from earlier work.
The subject of data set [17] is purine synthesis pathway in Vero E6 cells. Nature of the data set: Metabolomic analysis of Vero E6 cells, purine synthesis pathway. Type of data set: cell-based. Conditions: Vero E6, 1 and 5 µM. Put shortly: as §1
Data set [18] relates to ecto-5′-nucleotidase (NT5E) or (CD73). Put plainly: Western blot of NT5E. Type of data set: cell-based. Put shortly: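 Vehicle- and test compound-treated cells were lysed in RIPA buffer with protease inhibitors, and protein was measured by BCA in triplicate. Lysates were separated by SDS-PAGE and transferred to nitrocellulose. Membranes were blocked in 5% skim milk/TBS and probed with anti-NT5E/CD73 primary antibody.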
Background: Immunoblotting shows a protein as a band on a membrane.

The mark [19] stands for this setting: read-out: Inhibition of Mpro activity.
The mark [20] stands for this setting: mice, 10 mg/kg PO daily for 7 days, 10 mg/kg.

Take `C[C@@H]1O[C@@H](O[C@H]2C[C@@H](O)[C@]3(CO)[C@H]4[C@H](O)C[C@]5(C)[C@@H](C6=CC(=O)OC6)CC[C@]5(O)[C@@H]4CC[C@]3(O)C2)[C@H](O)[C@H](O)[C@H]1O` [Ouabain]: in data set [1], the EC50 was determined as 0.07 µM and the pIC50 is 7.12. Besides, the “Drug-induced toxicity, LDH release (in words)” value (from here on “Drug-induced toxicity”) in data set [2] is on record as “absence of overt toxicity”. In addition, in [3], the “Antiviral effect on SARS-CoV-2 replication (in words)” value (“Antiviral effect” for short) is “dose-dependent inhibition” and the “IC50 against SARS-CoV-2 (in words)” value is listed as “low nanomolar range”. In addition, the CC50 in [4] was > 100 µM.

Take `COc1ccccc1Oc1c(NS(=O)(=O)c2ccc(C(C)(C)C)cc2)nc(-c2ncccn2)nc1OCCO` [Bosentan]: in data set [2], the “Drug-induced toxicity” value is recorded as “minimal impact” and the “Effect on cellular ATP levels (in words)” value is listed as “minimal impact”. In data set [3], the “Antiviral effect” value is listed as “modest dose-dependent antiviral effects”.

In the case of `C=C[C@H]1C[N@@]2CC[C@H]1C[C@@H]2[C@@H](O)c1ccnc2ccc(OC)cc12` [Quinidine], in [2], the “Drug-induced toxicity” value was “minimal impact” and the “Effect on cellular ATP levels (in words)” value is reported as “minimal impact”. Further, the “Antiviral effect” value in [3] is “modest dose-dependent antiviral effects”.

Take `CCCCc1oc2ccc(NS(C)(=O)=O)cc2c1C(=O)c1ccc(OCCCN(CCCC)CCCC)cc1` [Dronedarone]: in data set [1], the EC50 was 0.38 µM and the pIC50 was 6.42. Moreover, in data set [5], the “Inhibition of Mpro activity (in words)” value is listed as “significant inhibition” and the pIC50 is 4.74. The inhibition at 50 µM in data set [5] (setting [19]) was 50%. In addition, the “Drug-induced toxicity” value in data set [2] is given as “particularly toxic at IC50 concentrations”. Further, in data set [3], the “Antiviral effect” value is recorded as “dose-dependent inhibition”. In addition, in data set [4], the CC50 was 20.2 µM.

Consider `CCN(CC)C(=O)/C(C#N)=C/c1cc(O)c(O)c([N+](=O)[O-])c1` [Entacapone], for which, in data set [5], the “Inhibition of Mpro activity (in words)” value is recorded as “significant inhibition”; the pIC50 is 5.05 and 5.04. Besides, in [5] (setting [19]), the inhibition at 50 µM is 50%. In addition, the “Antiviral effect” value in [3] is on record as “did not elicit a reproducible antiviral effect”. The Mpro covalently modified in [6] is on record as 15–20%.

In the case of `COc1cccc2c1C(=O)c1c(O)c3c(c(O)c1C2=O)C[C@@](O)(C(C)=O)C[C@@H]3O[C@H]1C[C@H](N)[C@H](O)[C@H](C)O1` [Daunorubicin], the “Drug-induced toxicity” value in data set [2] is recorded as “toxic to cells at high doses”. The “Antiviral effect” value in [3] is reported as “dose-dependent inhibition”.

As for `O=C1c2c(O)ccc(O)c2C(=O)c2c(NCCNCCO)ccc(NCCNCCO)c21` [Mitoxantrone], the “Drug-induced toxicity” value in data set [2] is recorded as “did not elicit substantial LDH release”. The “Antiviral effect” value in data set [3] is given as “dose-dependent inhibition”.

`COc1cccc(-c2ccc(NC(=O)C3=C(C(=O)O)CCC3)c(F)c2)c1` [vidofludimus]: the “Viral replication in the presence of uridine (in words)” value in data set [7] is “inhibitory activity was reversed with addition of uridine; also recorded: activity changed based on the uridine addition”.

In the case of `O=C1C(O)=C([C@H]2CC[C@H](c3ccc(Cl)cc3)CC2)C(=O)c2ccccc21` [Atovaquone], in data set [8], the Protein bound was > 99.9%. The “Cmax in mice compared to BID dosing in HIV infected volunteers” value in [9] (mice 20 mg/kg PO daily for 7 days versus human values of ref 57) is reported as 2–5 fold. Also, the “peak total plasma concentration” value in [9] (mice, 20 mg/kg PO daily for 7 days) is given as 100 µg/mL. Also, the “peak free epithelial lining fluid (ELF) concentration” value in data set [9] (mice, 20 mg/kg PO daily for 7 days, urea normalized, 20 mg/kg) is on record as 70 nM. In addition, in [9] (mice, 20 mg/kg PO daily for 7 days, 20 mg/kg), the “peak free plasma level” value is ~44 nM. The half-life in data set [9] (mouse, in vivo) is 18 to 38 h. Also, the EC50 in [1] is 6.2 µM. Besides, the results for the pIC50 in data set [1] and in data set [11] were 5.17 and 7.70, respectively. The “Viral replication in the presence of uridine (in words)” value in data set [7] was “significant inhibition for viral replication regardless the uridine concentration”. In addition, in [10] (Vero E6, 1 µM and 5 µM), the “Pyrimidine synthesis, UMP levels versus orotate and dihydroorotate (in words)” value is “does not inhibit pyrimidine synthesis”. In addition, the “Pyrimidine synthesis, UMP levels (in words)” value in [10] is given as “significant depletion in UMP levels”; in data set [10] (listed as atovaquone), “significant inhibition in pyrimidine synthesis”. Besides, the “dsRNA staining compared to DMSO-treated control cells” value in [12] and in data set [14] was “striking reduction in dsRNA staining” throughout. Besides, the inhibition at 50 µM in data set [5] (read-out: Inhibitory effect on Mpro activity) was ~35%. Also, the “Phospholipidosis, NBD-PE (in words)” value in data set [13] is on record as “did not show phospholipidosis”. Besides, the serum levels in data set [15] is > 40 µM. For the same molecule, the “primary endpoint: effect on SARS-CoV-2 viral clearance compared with placebo” value in data set [16] is given as “did not meet the primary endpoint”. Further, in data set [2], the “Drug-induced toxicity” value is “did not elicit substantial LDH release”. The “Antiviral effect” value in data set [3] is given as “dose-dependent inhibition”. Moreover, the “Free guanosine, inosine and adenosine levels (in words)” value in data set [17] is “downregulation of adenosine, guanosine, and inosine levels”; in [17] (listed as atovaquone) it was “significant depletion”. Further, the CC50 in data set [4] is > 100 µM. Moreover, in data set [18] (5 µM), the “NT5E protein expression, quantification (in words)” value is “significant decrease”. For the same molecule, in data set [18] (atovaquone treated cells), the “NT5E expression (in words)” value is listed as “significantly downregulated”.

In the case of `COC(=O)Nc1nc2ccc(C(=O)c3ccccc3)cc2[nH]1` [Mebendazole], the “time of maximum total plasma concentration after the last dose” value in [9] (mice, 10 mg/kg PO daily for 7 days) is ≤ 90 min. Also, in data set [9] (setting [20]), the “maximum total plasma concentration” value was 697.67 ng/mL and 2.36 µM; the “peak free drug level in ELF” value was ~550 ng/mL and ~1.8 µM. Further, the “Antiviral activity in Huh7.5 cells (in words)” value in data set [1] is reported as “lacks strong inhibitory activity; also recorded: less effective”. Besides, in data set [5], the “Inhibition of Mpro activity (in words)” value is given as “significant inhibition”; the pIC50 was 4.72 and 4.70. Moreover, the “peak plasma levels of patients” value in data set [15] (patients receiving 10 mg/kg every 6 h (total 40 mg/kg/day) ref 60) was 0.3 to 1.69 µM. Further, the “Drug-induced toxicity” value in [2] was “absence of overt toxicity”. In [3], the “Antiviral effect” value is “dose-dependent inhibition”. In data set [4], the CC50 was > 100 µM.

By EC50 is commonly meant the concentration needed to bring the measured effect to its halfway point. Broadly, the half-life is the time in which the quantity being followed falls by half.
